Reference: ChEMBL document CHEMBL3232995, “Synthesis and evaluation of effective photoaffinity probe molecule of furospinosulin-1, a hypoxia-selective growth inhibitor” (Bioorg Med Chem, 2014)
Calls of active or inactive are those of the source. The rule behind the calls is not given here.

Experiments:
[1] = tested on: DU-145; test: Antiproliferative activity against human DU145 cells under hypoxia condition assessed as growth inhibition at 10 to 100 uM after 24 hrs by MTT assay; assay type: functional, cell-based
In short: (§1)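 DU145 human prostate cancer cells kept in RPMI 1640 with 10% heat-inactivated FBS and kanamycin (50 µg/ml), 5% CO2, 37 °C. Seeded at 1 × 10⁴ cells/well. Held 4 h normoxic, then 12 h under 1% O2/5% CO2/94% N2 to induce hypoxia genes. Compound then added and plates kept a further 24 h hypoxic. Read-out by MTT, with inhibition as percent of parallel negative controls.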

[2] = tested on: DU-145; test: Antiproliferative activity against human DU145 cells under normoxia condition assessed as growth inhibition at 10 to 100 uM after 24 hrs by MTT assay; assay type: functional, cell-based
In short: (§2)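 DU145 cells were grown in RPMI 1640 with heat-inactivated 10% FBS and kanamycin (50 µg/ml) under humidified 5% CO2 at 37 °C and seeded at 1 × 10⁴ cells/well. Growth under normoxic conditions was measured by colorimetric MTT assay. Inhibition was taken relative to parallel negative controls.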

[3] = tested on: DU-145; test: Antiproliferative activity against human DU145 cells under hypoxia condition assessed as growth inhibition at 3 to 30 uM after 24 hrs by MTT assay; assay type: functional, cell-based; in short: as §1
[4] = tested on: DU-145; test: Inhibition of transcription factor complex formation in hypoxia-induced human DU145 cells assessed as reduction in nuclear proteins and Sp1 oligonucleotide probe complex at 100 to 300 uM by EMSA; assay type: functional, cell-based
In short: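 Nuclear extracts were made from DU145 cells under normoxia or hypoxia. They were pre-incubated on ice for 20 min with compound (100 or 300 µM) in binding buffer: 10 mM Tris-HCl pH 7.5, 50 mM KCl, 5 mM MgCl2, 1 mM DTT, 1% glycerol, BSA, poly(dI-dC). Then 5'-biotinylated Sp1 oligonucleotide (4 fmol per 20 µL) was added for 15 min at room temperature. Complexes were resolved on 5% native PAGE in 0.5× TBE, blotted, and detected by streptavidin-HRP/ECL.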

[5] = tested on: DU-145; test: Antiproliferative activity against human DU145 cells under hypoxia condition assessed as growth inhibition after 24 hrs by MTT assay; assay type: functional, cell-based; in short: as §1
[6] = tested on: Mus musculus; test: Toxicity in mouse S180 cells allografted in ddY mouse assessed as diarrhea at 5 to 25 mg/kg, po administered once every 2 days for 2 weeks relative to control; assay type: organism-based, CCRF S-180; design: dose 5-25 mg/kg, route oral; conditions: in vivo
In short: (§3)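 Female ddY mice, 6 weeks old, received S180 sarcoma cells (1 × 10⁶ cells/body) subcutaneously in the right ventral flank. Dosing began one week after implantation: oral suspension in 1% CMC-Na, every other day for 2 weeks (7 doses). Tumors were excised and weighed to give the inhibition ratio against control. Four mice per group. Weight loss and diarrhea were watched throughout.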

[7] = tested on: CCRF S-180; test: Antitumor activity against mouse S180 cells allografted in ddY mouse assessed as tumor growth at 25 mg/kg, po administered once every 2 days for 2 weeks relative to control; conditions: CCRF S-180, po
[8] = tested on: CCRF S-180; test: Antitumor activity against mouse S180 cells allografted in ddY mouse assessed as tumor growth at 5 mg/kg, po administered once every 2 days for 2 weeks relative to control; conditions: CCRF S-180, po
[9] = tested on: DU-145; test: Antiproliferative activity against normoxia-induced human DU145 cells assessed as growth inhibition after 24 hrs by MTT assay; assay type: functional, cell-based; in short: as §2
[10] = tested on: CCRF S-180; test: Antitumor activity against mouse S180 cells allografted in ddY mouse assessed as tumor growth at 10 mg/kg, po administered once every 2 days for 2 weeks relative to control; conditions: CCRF S-180, po
[11] = tested on: Mus musculus; test: Toxicity in mouse S180 cells allografted in ddY mouse assessed as weight loss at 5 to 25 mg/kg, po administered once every 2 days for 2 weeks relative to control; assay type: organism-based, CCRF S-180; design: dose 5-25 mg/kg, route oral; conditions: in vivo; in short: as §3

C#CCOC/C(C)=C/CC/C(C)=C/CC/C(C)=C/CC/C(C)=C/CCc1ccoc1
growth inhibition (GI) [1]: Active
growth inhibition (GI) [2]: Active

CC(C)=CCC/C(C)=C/CC/C(C)=C/CC/C(C)=C/CCc1ccoc1
growth inhibition (GI) [1]: Active
growth inhibition (GI) [2]: Active

C/C(=C\CC/C(C)=C/CCc1ccoc1)CC/C=C(\C)CC/C=C(\C)CCc1cn(CCOCCOCCOCCNC(=O)CSC[C@H](NC(=O)c2ccc(C(=O)c3ccccc3)cc2)C(=O)NCCOCCOCCOCCn2cc(CNC(=O)CCCC[C@@H]3SC[C@@H]4NC(=O)N[C@@H]43)nn2)nn1
growth inhibition (GI) [3]: Active
Activity [4]: Active

C/C(=C\CC/C(C)=C/CC/C(C)=C/CC/C(C)=C/CCc1ccoc1)CO
growth inhibition (GI) [1]: Active
growth inhibition (GI) [2]: Active

CC#CCC/C(C)=C/CC/C(C)=C/CC/C(C)=C/CC/C(C)=C/CCc1ccoc1
growth inhibition (GI) [1]: Active
growth inhibition (GI) [2]: Active

C/C(=C\CC/C(C)=C/CCc1ccoc1)CC/C=C(\C)CC/C=C(\C)CCc1cn(CCCCCNC(=O)CSC[C@H](NC(=O)c2ccc(C(=O)c3ccccc3)cc2)C(=O)NCCOCCOCCOCCn2cc(CNC(=O)CCCC[C@@H]3SC[C@@H]4NC(=O)N[C@@H]43)nn2)nn1
growth inhibition (GI) [3]: inactive
Activity [4]: inactive

CC(=O)OC/C(C)=C/CC/C(C)=C/CC/C(C)=C/CC/C(C)=C/CCc1ccoc1
growth inhibition (GI) [1]: Active
growth inhibition (GI) [2]: Active

C#CCC/C(C)=C/CC/C(C)=C/CC/C(C)=C/CC/C(C)=C/CCc1ccoc1
growth inhibition (GI) [5]: Dose-dependent effect
growth inhibition (GI) [1]: Active
Activity [6]: Non-toxic
level, % of control at 25 mg/kg [7]: 11%
growth inhibition (GI) [2]: Active
level, % of control at 5 mg/kg [8]: 45%
growth inhibition (GI) [9]: Dose-dependent effect
level, % of control at 10 mg/kg [10]: 26%
Activity [11]: Non-toxic

C/C(=C\CC/C(C)=C/CCc1ccoc1)CC/C=C(\C)CC/C=C(\C)CCc1cn(CCOCCOCCNC(=O)CSC[C@H](NC(=O)c2ccc(C(=O)c3ccccc3)cc2)C(=O)NCCOCCOCCOCCn2cc(CNC(=O)CCCC[C@@H]3SC[C@@H]4NC(=O)N[C@@H]43)nn2)nn1
growth inhibition (GI) [3]: Active
Activity [4]: Active

C#CC/C(C)=C/CC/C(C)=C/CC/C(C)=C/CC/C(C)=C/CCc1ccoc1
growth inhibition (GI) [1]: Active
growth inhibition (GI) [2]: Active

C/C(=C\CC/C(C)=C/CCc1ccoc1)CC/C=C(\C)CC/C=C(\C)CCc1cn(CCCNC(=O)CSC[C@H](NC(=O)c2ccc(C(=O)c3ccccc3)cc2)C(=O)NCCOCCOCCOCCn2cc(CNC(=O)CCCC[C@@H]3SC[C@@H]4NC(=O)N[C@@H]43)nn2)nn1
growth inhibition (GI) [3]: inactive
Activity [4]: inactive
